SIRT5 block: blocks human SIRT5 desuccinylation of peptide. Purified SirT5, succinyl-peptide AMC, trypsin-coupled fluorescence. inhibition, % at 15 µM. 1.1% of 330,000 active; in the data active = inhibition above about 15%; inconclusive = no clear call, values can overlap the other calls
Target sequence (Q9NXA8 whole entry, looked up): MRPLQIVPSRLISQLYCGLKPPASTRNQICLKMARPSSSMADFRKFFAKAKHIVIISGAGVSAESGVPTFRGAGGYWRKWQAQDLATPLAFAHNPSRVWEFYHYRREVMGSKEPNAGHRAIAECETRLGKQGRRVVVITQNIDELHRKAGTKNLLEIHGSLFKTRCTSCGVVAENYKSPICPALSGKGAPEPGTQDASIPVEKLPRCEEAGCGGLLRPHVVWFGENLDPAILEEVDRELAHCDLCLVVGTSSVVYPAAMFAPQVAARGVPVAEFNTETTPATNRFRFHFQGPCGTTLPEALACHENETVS
DENV2 CPE rescue: protects cells from dengue virus 2 cytopathic effect; DENV2-infected cells, cytopathic effect rescue, plate reader; CPE inhibition, % at 9.99 µM; 1.7% of 350,000 active; AID 651640; in the data active = CPE inhibition above about 20%, passing the limit was not always enough; inconclusive = no clear call, values can overlap the other calls; tested in BHK-21 cells
E-sel inducer: induces E-selectin expression in human endothelial cells. HUVEC E-selectin immunofluorescence imaging; normalized: neutral wells 0, TNF-alpha wells 100. 0.37% of 260,000 active. activation, % at 7.58 µM. P16581;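 active = mean E-selectin-positive cell signal at least 10% of the positive control, reached in at least 60% of replicates, without over 20% cell loss; inconclusive = no rule given, readout overlaps actives, possibly toxicity-flagged; inactive = the rest, including those meeting only one limit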
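Test system: HUVEC; input: 3,000 HUVEC/well; measured by: immunofluorescence imaging; read-out: % PE-positive cells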
Large screens that a line does not name were inactive; ! = not confirmed by another sample. In the library only some 2.8% were active in any assay of this set; here they are far more common.

CC(C)OC(=O)N(C)C[C@H]1OCc2cnnn2CCCC(=O)N([C@H](C)CO)C[C@@H]1C	DENV2 CPE rescue 28.5!
O=C(C[C@H]1CC[C@H]2[C@@H](COC[C@@H](O)CN2S(=O)(=O)c2ccc(Cl)cc2)O1)NCc1ccc(Cl)c(Cl)c1	none
CO[C@@H]1CN(C)C(=O)c2ccc(NC(=O)c3cccc(F)c3)cc2OC[C@H](C)N(C(C)=O)C[C@H]1C	none
C[C@@H]1CN([C@@H](C)CO)C(=O)c2cc(C#CCc3ccccc3)cnc2O[C@@H]1CN(C)Cc1cccnc1	none
CNC(=O)C[C@@H]1CC[C@@H]2[C@@H](COc3ccc(NC(=O)c4cc(C)on4)cc3C(=O)N2C)O1	none (no result: SIRT5 block)
O=C(NCCN1C(=O)S/C(=C\c2ccccc2Cl)C1=O)C1=COCCO1	none
COc1ccc2c(c1)OC[C@H]1[C@H]2N2C(=O)c3cc(OC)ccc3NC(=O)[C@@]2(C)[C@H]1c1ccccc1	DENV2 CPE rescue 47 (no result: SIRT5 block)
CCOC(=O)C1=C(C)NC(=O)NC1c1ccc(N(C)C)cc1 (stereo not drawn)	DENV2 CPE rescue 70
CO[C@H](CN(C)C(=O)c1ccc2c(c1)OCO2)[C@@H](C)CN([C@@H](C)CO)S(=O)(=O)c1ccccc1	none
COc1ccccc1-c1ccc2c(c1)O[C@@H](CN(C)CC1CC1)[C@H](C)CN([C@@H](C)CO)S2(=O)=O	none (no result: SIRT5 block, DENV2 CPE rescue)
C[C@H]1CN([C@@H](C)CO)C(=O)c2cc(C#CCC3CCCC3)cnc2O[C@@H]1CN(C)S(=O)(=O)c1cccs1	none
CO[C@H]1CN(C)C(=O)c2cc(NC(=O)C3CC3)ccc2OC[C@H](C)N(C(=O)CN(C)C)C[C@@H]1C	none
Cc1ccc(C(=O)Nc2ccc3c(c2)OCO3)cc1Cl	none (no result: E-sel inducer)
CC(C)NC(=O)c1cc2c(=O)n3ccccc3nc2s1	none (no result: E-sel inducer)
CCN(CC(=O)Nc1c(F)cccc1F)C(=O)c1ccc(COc2ccccc2)cc1	DENV2 CPE rescue 89 (no result: E-sel inducer)
O=C(Nc1ccc(C(F)(F)F)cc1)N1C[C@@H]2N[C@H](C1)C2c1ccc(-c2ccccc2)cc1 (stereo partly drawn)	SIRT5 block 21!
C[C@@H]1CN([C@H](C)CO)S(=O)(=O)c2ccc(C#Cc3ccccc3F)cc2O[C@H]1CN(C)C(=O)c1ccc2c(c1)OCO2	SIRT5 block 36!
C[C@H](NC(=O)C[C@H]1CC[C@@H](NC(=O)Cc2ccccn2)[C@@H](CO)O1)c1ccccc1	none
CN1CCN(C(=O)C[C@H]2CC[C@@H]3[C@H](COc4ccc(NC(=O)C5CCC5)cc4C(=O)N3C)O2)CC1	none
COc1ccc(NC(=O)N(C)C[C@H]2Oc3c(NS(=O)(=O)c4cn(C)cn4)cccc3C(=O)N([C@@H](C)CO)C[C@@H]2C)cc1	DENV2 CPE rescue 26, E-sel inducer 39
C[C@@H]1CN([C@H](C)CO)C(=O)Cc2cc(NC(=O)Nc3cccc4ccccc34)ccc2O[C@H]1CN(C)C	none
COc1ccc(Nc2cc(C)nc3ccccc23)cc1	SIRT5 block 18 (no result: DENV2 CPE rescue, E-sel inducer)
CCCNC(=O)Nc1ccc2c(c1)C(=O)N(C)C[C@H](OC)[C@H](C)CN(Cc1cncnc1)[C@H](C)CO2	DENV2 CPE rescue 53
CN(C)CCN1CCN(C2CN(C3CCCCC3)S(=O)(=O)C2)CC1 (stereo not drawn)	none (no result: E-sel inducer)
O=C(C[C@@H]1C[C@H]2c3cc(NC(=O)NC4CCCC4)ccc3O[C@H]2[C@@H](CO)O1)NCc1ccccn1	none
COc1cccc(C(=O)N2C(C(C)C)COc3cc(Br)ccc3S2(=O)=O)c1 (stereo not drawn)	none (no result: E-sel inducer)
C[C@H](CO)N1C[C@H](C)[C@@H](CN(C)S(C)(=O)=O)Oc2ccc(NC(=O)Cn3cnnn3)cc2C1=O	none
C[C@H](CO)N1C[C@H](C)[C@@H](CN(C)C(=O)Cc2ccccc2)OCc2cnnn2CCCC1=O	none
C[C@H]1CN([C@@H](C)CO)C(=O)Cc2cc(NS(=O)(=O)c3ccc(F)cc3)ccc2O[C@@H]1CN(C)S(C)(=O)=O	DENV2 CPE rescue 46
CC1=C([C@H](O)CCc2ccccc2)[C@H](CO)n2c(=O)n(-c3ccccc3)c(=O)n2C1	DENV2 CPE rescue 36 (no result: E-sel inducer)
CO[C@@H]1CN(C)C(=O)c2ccc(NC(=O)C3CCOCC3)cc2OC[C@@H](C)N(CC2CC2)C[C@@H]1C	none

Source: PubChem
